Results of several laboratories.
Protocols differ between the studies behind these lines.
Target: Serine/threonine-protein kinase PLK1 (PLK1, Homo sapiens, UniProt P53350)

| SMILES | assay | conditions | endpoint | value |
| --- | --- | --- | --- | --- |
| Cc1nn(C)cc1-c1nc2c(N3CCN(Cc4ccc(Cl)cc4)CC3)c(Cl)cnc2[nH]1 | binding, competition with immobilised ligand | 1 µM | remaining binding | 100% |
| C#Cc1n[nH]c2c(-c3cn([C@@H](C)c4ccccn4)c(=O)[nH]c3=O)cc(F)cc12 | enzyme activity, inhibitor | 0.1 µM | inhibition | 2.9% |
| Cn1cc(-c2cccc(N3CCc4c(sc5c4CC(C)(C)C5)C3=O)c2CO)cc(Nc2ccncn2)c1=O | enzyme activity, inhibitor | 1 µM | inhibition | 4% |
| Cn1cncc1[C@@](O)(COc1ccc(C#N)cc1-c1ccc(OC(F)(F)F)cc1)c1ccc(C#N)cc1 | cell-free assay, competition with immobilised ligand | 1 µM | remaining binding | 83% |
| C#Cc1n[nH]c2c(-c3cn([C@@H](C)c4ccccc4)c(=O)[nH]c3=O)cc(F)cc12 | enzyme activity, inhibitor | 0.1 µM | inhibition | 2.9% |
| N#CC1(c2ccccn2)CCN(Cc2cc(C(=O)O)c(=O)n3ccccc23)CC1 | cell-free assay, competition with immobilised ligand | 1 µM | remaining binding | 70% |
| CC(C)(C)c1cc(C=C(C#N)C#N)cc(Br)c1O | enzyme activity, inhibitor | 0.5 µM | remaining activity | 92.3% |
| COc1ncccc1-c1cnn2ccc(N3CCN(C(=O)OC(C)C)CC3)nc12 | binding, competition with immobilised ligand | 1 µM | remaining binding | 100% |
| O=c1[nH]c2ccccc2n1C1CCN(Cc2ccc(-c3[nH]c4cc5ncnc5cc4nc3-c3ccccc3)cc2)CC1 | cell-free assay | 0.5 µM | remaining signal | 109% |
| Cn1cc(-c2cc(F)cc(N3CCn4c(cc5c4CCCC5)C3=O)c2CO)cc(Nc2ccc(N3CCN(C4COC4)CC3)cn2)c1=O | enzyme activity, inhibitor | 0.1 µM | inhibition | 11% |
| Nc1ncc(-c2nc(N3CCOCC3)nc(N3CCOCC3)n2)c(C(F)F)n1 | binding, competition with immobilised ligand | 10 µM | remaining binding | 66% |
